According to ChEMBL document CHEMBL1158007, “Steroidal glycosides from the bulbs of Allium jesdianum” (J Nat Prod, 1999):
Active and inactive are the calls of the source. The calls are words filed in the database; no cut-off is given here.

Tested on: HL-60
Assay: Cytotoxicity against human HL-60 cells after 72 hrs by MTT assay
Assay type: functional, cell-based
Method in brief: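 HL-60 cells grown in RPMI 1640 with 10% FBS, L-glutamine, penicillin and streptomycin, seeded at 3 × 10^4 cells/mL, and preincubated 24 h at 37 °C in 5% CO2. Sample in EtOH-H2O (1:1) added to a final 0.01-10 µg/mL, with vehicle-only controls, for 72 h. MTT added for 4 h, then formazan dissolved in DMSO and read at 550 nm. IC50 taken from the dose-response curve.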

| Structure (SMILES) | Activity | IC50 (HL-60, 72 h) |
| --- | --- | --- |
| CC(C)CC[C@H](O)[C@@H](C)[C@H]1[C@@H](O[C@@H]2O[C@H](CO)[C@@H](O)[C@H](O)[C@H]2O)C[C@H]2[C@@H]3CC=C4C[C@@H](O)C[C@@H](O[C@@H]5O[C@@H](C)[C@H](O)[C@@H](O)[C@H]5O)[C@]4(C)[C@H]3CC[C@]12C | inactive | – |
| C[C@@H]1CC[C@@]2(OC1)O[C@H]1C[C@H]3[C@@H]4C[C@H](O)[C@H]5C[C@@H](O[C@@H]6O[C@H](CO)[C@H](O[C@@H]7O[C@H](CO)[C@@H](O)[C@H](O[C@@H]8OC[C@@H](O)[C@H](O)[C@H]8O)[C@H]7O[C@@H]7O[C@H](CO)[C@@H](O)[C@H](O)[C@H]7O)[C@H](O)[C@H]6O)[C@H](O)C[C@]5(C)[C@H]4CC[C@]3(C)[C@H]1[C@@H]2C | – | > 10 µg/mL |
| CC(C)CC[C@H](O)[C@@H](C)[C@H]1[C@@H](O[C@@H]2O[C@H](CO)[C@@H](O)[C@H](O)[C@H]2O)C[C@H]2[C@@H]3CC=C4C[C@@H](O)C[C@@H](O[C@@H]5O[C@H](CO)[C@@H](O)[C@H](O)[C@H]5O)[C@]4(C)[C@H]3CC[C@]12C | inactive | – |
